ChEMBL document CHEMBL1126171, “Synthesis of 2-(p-chlorobenzyl)-3-aryl-6-methoxybenzofurans as selective ligands for antiestrogen-binding sites. Effects on cell proliferation and cholesterol synthesis” (J Med Chem, 1992)
Blank lines part the entries; values can stand above or below the compound they belong to.

Experiments:
[1] = molecular target: T1, Anti-estrogen binding site (AEBS) (Homo sapiens) (UniProt Q15125+Q9UBM7); assay: Relative binding affinity(RBA) against AEBS (Antiestrogen binding site) in rat liver; assay type: functional, tissue-based; details: target entry is the homologue from another species
[2] = molecular target: T1, Anti-estrogen binding site (AEBS) (Homo sapiens); assay: Relative binding affinity(RBA) against AEBS (Antiestrogen binding site) using EL-4 cells; assay type: functional, cell-based; details: Mus musculus
[3] = molecular target: Estrogen receptor (Homo sapiens) (UniProt Q92731+P03372); assay: Relative binding affinity(RBA) against Estrogen receptor using MCF-7 cells; assay type: cell-based; details: MCF7
How it was run: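 Competition for ER in MCF7 whole cells suspended in phosphate-buffered saline, 3 × 10^7 cells per duplicate aliquot. Incubated with 5 nM [3H]estradiol with or without 100-fold molar excess of competitor or diethylstilbestrol, then washed and counted as for the AEBS assay. Bound label reported as % of no-competitor control. Mean ± SEM of two experiments.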

[4] = molecular target: T1, Anti-estrogen binding site (AEBS) (Homo sapiens); assay: Effect on cholesterol biosynthesis in EL4 cells, 5 hr incubation with 0.25 mM [3H]acetate; assay type: functional, cell-based; details: Mus musculus
How it was run: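 EL4 cells at 20 × 10^6 cells/mL in lipoprotein-poor RPMI given 0.25 mM [3H]acetate for 5 h, without or with compound (10^-6 M or 10^-4 M depending on compound); triplicates in two experiments. KOH/ethanol saponification at 95 °C with [14C]cholesterol recovery standard; petroleum ether extraction. Label in cholesterol as % of total cellular incorporation; % inhibition versus control; Student's t test.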

[5] = Percent of cell viability by trypan blue exclusion; assay type: functional
How it was run: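 Viability of EL4 cells in the [3H]acetate cholesterol-synthesis incubations (20 × 10^6 cells/mL; 5 h or 48 h with compound at 10^-7 to 10^-4 M), estimated by trypan blue exclusion.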

[6] = molecular target: T1, Anti-estrogen binding site (AEBS) (Homo sapiens); assay: Displacement of [3H]tamoxifen from AEBS of EL4 cells; assay type: functional, cell-based; details: Mus musculus
[7] = test system: MCF7S; assay: (§1) Inhibition of [3H]thymidine incorporation into MCF-7 cells; assay type: functional, cell-based; details: Homo sapiens
How it was run: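 MCF7 cells in Hepes-buffered RPMI 1640 with 5% newborn calf serum, seeded 4500 per well. After 24 h, compound (final […], diluted from 1 mM ethanolic stock; solvent controls) and [3H]thymidine (37 kBq/well) added. Incubated 48 h, then trypsinized, harvested and counted. […] Mean ± SEM of two experiments.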

[8] = molecular target: T1, Anti-estrogen binding site (AEBS) (Homo sapiens); assay: Effect on cholesterol biosynthesis in EL4 cells, 48 hr incubation with 0.25 mM [3H]acetate; assay type: functional, cell-based; details: Mus musculus
How it was run: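 EL4 cells at 20 × 10^6 cells/mL in lipoprotein-poor RPMI, incubated 48 h with 0.25 mM [3H]acetate ± 10^-7 M compound, in triplicate, two experiments. Stopped with KOH/ethanol, [14C]cholesterol added for recovery, saponified 95 °C 90 min. Nonsaponifiable lipids extracted in petroleum ether. Result as % of total incorporated label found in cholesterol; inhibition versus control; Student's t test.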

[9] = test system: EL4; assay: Inhibition of [3H]thymidine incorporation into EL4 cell proliferation; assay type: functional, cell-based; details: Mus musculus, EL4, 48 h
How it was run: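 Treated 48 h with compound; DNA synthesis measured by [3H]thymidine incorporation, cells harvested onto filters and counted. Mean ± SEM of two experiments.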

[10] = molecular target: T1, Anti-estrogen binding site (AEBS) (Homo sapiens); assay: Relative binding affinity(RBA) against AEBS (Antiestrogen binding site) in N1-S1 cells; assay type: functional, cell-based; details: Rattus norvegicus
[11] = molecular target: T1, Anti-estrogen binding site (AEBS) (Homo sapiens); assay: Relative binding affinity(RBA) against AEBS (Antiestrogen binding site) in MCF-7 cells; details: target entry is the homologue from another species
[12] = molecular target: T1, Anti-estrogen binding site (AEBS) (Homo sapiens); assay: Relative binding affinity (RBA) against AEBS (Antiestrogen binding site) in rat liver; assay type: functional, tissue-based; details: target entry is the homologue from another species
[13] = molecular target: T1, Anti-estrogen binding site (AEBS) (Homo sapiens); assay: Relative binding affinity(RBA) against AEBS (Antiestrogen binding site) in chicken liver; details: Gallus gallus; target entry is the homologue from another species
[14] = molecular target: T1, Anti-estrogen binding site (AEBS) (Homo sapiens); assay: Relative binding affinity(RBA) against AEBS (Antiestrogen binding site) in guinea pig uterus; assay type: functional, tissue-based; details: Cavia porcellus, target entry is the homologue from another species
[15] = test system: MCF7S; assay: as §1; assay type: functional, cell-based; details: Homo sapiens; remark: listed apart in the source
How it was run: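 After 24 h, compound (final […], diluted from 1 mM ethanolic stock; solvent controls) and [3H]thymidine (37 kBq/well) added. Incubated 48 h, then trypsinized, harvested and counted. Mean ± SEM of two experiments.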

[16] = molecular target: T1, Anti-estrogen binding site (AEBS) (Homo sapiens); assay: Relative binding affinity(RBA) against AEBS (Antiestrogen binding site) using N1-S1 cells; assay type: functional, cell-based; details: Rattus norvegicus
[17] = molecular target: T1, Anti-estrogen binding site (AEBS) (Homo sapiens); assay: Relative binding affinity (RBA) against AEBS (Antiestrogen binding site) using N1-S1 cells; assay type: functional, cell-based; details: Rattus norvegicus
[18] = molecular target: T1, Anti-estrogen binding site (AEBS) (Homo sapiens); assay: Relative binding affinity(RBA) against AEBS (Antiestrogen binding site) in N1-S1 cells

relative binding affinity (RBA) [2]: 257
relative binding affinity (RBA) [3]: < 1
Structure (SMILES): COc1ccc2c(c1)OCC(c1ccc(Cl)cc1)=C2c1ccc(OCCN2CCCC2)cc1

relative binding affinity (RBA) [1]: 23
Structure (SMILES): COc1ccc2c(-c3ccc(OCCN4CCCC4)cc3)c(-c3ccccc3)oc2c1

relative binding affinity (RBA) [2]: 169
relative binding affinity (RBA) [3]: < 1
Structure (SMILES): COc1ccc2c(c1)OCC(c1ccc(Br)cc1)=C2c1ccc(OCCN2CCCC2)cc1

Activity [4]: 0.12% [middle of 6 runs]
relative binding affinity (RBA) [6]: 268
IC50 [7]: 2.3 µM
Activity [8]: 0.32% [middle of 5 runs]
Structure (SMILES): COc1ccc2c(-c3ccc(OCCN4CCCC4)cc3)c(Cc3ccc(Cl)cc3)oc2c1.Cl
Cell viability [5]: 91%
IC50 [9]: 0.475 µM

relative binding affinity (RBA) [1]: 46
Structure (SMILES): COc1ccc2c(c1)OC(C)(C)[C@@H](c1ccccc1)[C@H]2c1ccc(OCCN2CCCC2)cc1

relative binding affinity (RBA) [1]: 225
Structure (SMILES): C1=C(c2ccccc2)C(c2ccc(OCCN3CCCCC3)cc2)Oc2ccccc21 (stereo not drawn)

relative binding affinity (RBA) [1]: 1170
Structure (SMILES): CC/C(=C(\c1ccccc1)c1ccc(OCCN2CCOCC2)cc1)c1ccccc1

relative binding affinity (RBA) [1]: 540
Structure (SMILES): CC/C(=C(\c1ccccc1)c1ccc(OCCN2CCN(C)CC2)cc1)c1ccccc1

relative binding affinity (RBA) [1]: 90
relative binding affinity (RBA) [13]: 183
relative binding affinity (RBA) [14]: 124
Structure (SMILES): COc1ccc2c(c1)CCC(c1ccccc1)=C2c1ccc(OCCN2CCCC2)cc1

relative binding affinity (RBA) [1]: 434
Structure (SMILES): CC/C(=C(\c1ccccc1)c1ccc(OCCN2CCCC2)cc1)c1ccccc1

Activity [4]: 0.11% [middle of 6 runs]
relative binding affinity (RBA) [6]: 1830
IC50 [15]: 6.5 µM
Structure (SMILES): COc1ccc2c(-c3ccc(OCCN4CCOCC4)cc3)c(Cc3ccc(Cl)cc3)oc2c1.Cl
Cell viability [5]: 79%
IC50 [9]: 0.335 µM

relative binding affinity (RBA) [16]: 68
relative binding affinity (RBA) [3]: < 1
Structure (SMILES): COc1ccc2c(c1)OCC(c1ccc(F)cc1)=C2c1ccc(OCCN2CCOCC2)cc1

relative binding affinity (RBA) [3]: < 1
relative binding affinity (RBA) [17]: 176
Structure (SMILES): COc1ccc2c(c1)OCC(c1ccc(F)cc1)=C2c1ccc(OCCN2CCCC2)cc1

relative binding affinity (RBA) [1]: 19
Structure (SMILES): COc1ccc2c(c1)OC(C)(C)[C@H](c1ccccc1)[C@H]2c1ccc(OCCN2CCCC2)cc1

relative binding affinity (RBA) [2]: 557
relative binding affinity (RBA) [3]: < 1
Structure (SMILES): COc1ccc2c(c1)OCC(c1ccccc1)=C2c1ccc(OCCN2CCCC2)cc1

relative binding affinity (RBA) [1]: 134
Structure (SMILES): C1=C(c2ccccc2)C(c2ccc(OCCN3CCCC3)cc2)Oc2ccccc21 (stereo not drawn)

relative binding affinity (RBA) [3]: < 1
relative binding affinity (RBA) [17]: 161
Structure (SMILES): COc1ccc2c(c1)OCC(c1ccc(F)cc1)=C2c1ccc(OCCN2CCCCC2)cc1

Second part, the compound before the results:

Structure (SMILES): CN(C)CCOc1ccc(C2Oc3ccccc3C=C2c2ccccc2)cc1 (stereo not drawn)
relative binding affinity (RBA) [1]: 98

Structure (SMILES): CCN(CC)CCOc1ccc(C2=C(c3ccc(F)cc3)COc3cc(OC)ccc32)cc1
relative binding affinity (RBA) [10]: 106
relative binding affinity (RBA) [3]: < 1

Structure (SMILES): O=C(c1ccc(OCCN2CCCC2)cc1)c1c(-c2ccc(O)cc2)sc2cc(O)ccc12
relative binding affinity (RBA) [11]: 19
relative binding affinity (RBA) [3]: 115

Structure (SMILES): CCCC(C(=O)OCCN(CC)CC)(c1ccccc1)c1ccccc1
relative binding affinity (RBA) [12]: 12

Structure (SMILES): C=CC(C(=O)OCCN(CC)CC)(c1ccccc1)c1ccccc1
relative binding affinity (RBA) [12]: 10

Structure (SMILES): Oc1cccc(C(=C2CCCCC2)c2cccc(OCCN3CCCCC3)c2)c1
relative binding affinity (RBA) [1]: 10

Structure (SMILES): CCN(CC)CCOc1ccc(C(C)(C)C)cc1
relative binding affinity (RBA) [1]: 0.08

Structure (SMILES): CCN(CC)CCOc1cccc(C(=C2CCCCC2)c2cccc(O)c2)c1
relative binding affinity (RBA) [1]: 6

Structure (SMILES): CCN(CC)CCOc1ccc(Cc2ccccc2)cc1
relative binding affinity (RBA) [12]: 0.06

Structure (SMILES): Oc1cccc(C(=C2CCCCC2)c2cccc(OCCN3CCOCC3)c2)c1
relative binding affinity (RBA) [1]: 25

Structure (SMILES): CN(C)CCOc1cccc(C(=C2CCCCC2)c2cccc(O)c2)c1
relative binding affinity (RBA) [1]: 17

Structure (SMILES): CC/C(=C(\c1ccccc1)c1ccc(OCCN(CC)CC)cc1)c1ccccc1
relative binding affinity (RBA) [18]: 46
relative binding affinity (RBA) [12]: 21

Structure (SMILES): CCN(CC)CCOC(=O)C(CC(C)C)(c1ccccc1)c1ccccc1
relative binding affinity (RBA) [12]: 5

Structure (SMILES): COc1ccc2c(-c3ccc(OCCN(C)C)cc3)c(Cc3ccc(Cl)cc3)oc2c1
relative binding affinity (RBA) [6]: 391
IC50 [15]: 5.03 µM
IC50 [9]: 0.95 µM
